Data reported in paper PMC4124904 (British journal of haematology, 2010).

Key:
[1] = Pharmacokinetic analysis of idarubicin in plasma; format: in vivo, human; conditions: for Cmax: iv, Maximum idarubicin plasma concentration (cmax), schedule A
[2] = system: histone-H3 acetylation in PBMCs; assay: Histone-H3 acetylation in PBMCs; format: in vivo, human
[3] = system: patients with relapsed or refractory leukaemia; assay: Phase I safety and tolerability: adverse events, DLT, MTD; format: in vivo, human; conditions: Schedule B: for 3 days, with idarubicin 12 mg/m^2/d IV for 3 days
[4] = system: TOP2A mRNA; assay: Real-time PCR of TOP2A mRNA expression in PBMCs; format: in vivo, human
[5] = Pharmacokinetic analysis of vorinostat and two metabolites; format: in vivo, human; conditions: for Tmax / Cmax: human, serum
How it was run: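 Relapsed/refractory leukaemia patients self-dosed oral HDAC inhibitor TID for 14 days (arm A) or 3 days (arm B), 3+3 escalation from 100 mg, with anthracycline 12 mg/m2 IV over 30 min on days 1–3. Blood clotted 20–30 min at 4°C, spun 2,000 × g 15 min at 4°C, serum stored at -70°C. […] Dosing times unrecorded, so only Cmax and Tmax were derived.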

[6] = system: patients with refractory cutaneous T cell lymphoma (CTCL); conditions: et al 2007, cited from earlier work

**Q.** For `CC(=O)[C@]1(O)Cc2c(O)c3c(c(O)c2[C@@H](O[C@H]2C[C@H](N)[C@H](O)[C@H](C)O2)C1)C(=O)c1ccccc1C3=O` [idarubicin], which half-life ([1]; human, plasma, intravenous) is on record?
**A.** ~11 h

**Q.** What about the Cmax ([1]; human, plasma, mean, idarubicin 30-min intravenous infusion) of the same molecule?
**A.** 66.1 ng/mL

**Q.** And the Cmax ([1]; human, plasma, range, idarubicin 30-min intravenous infusion)?
**A.** 19.5 to 139 ng/mL

**Q.** What about the “Idarubicin peak plasma concentration, mean” value ([1]; schedule B, idarubicin 30-min intravenous infusion) of the same molecule?
**A.** 55.4 ng/mL

**Q.** With `O=C(CCCCCCC(=O)Nc1ccccc1)NO` [vorinostat] as the molecule, how does the “Patients with detectable histone acetylation at day 21” value ([2]; 3-day schedule of vorinostat) read?
**A.** 50%

**Q.** And the “Patient samples with increased histone-H3 acetylation” value ([2]; 15 of 33 available patient samples, both schedules)?
**A.** 46%

**Q.** And the “Patients with increased histone-H3 acetylation” value ([2]; schedule A)?
**A.** 5/11

**Q.** And the “Patients with increased histone-H3 acetylation” value ([2]; schedule B)?
**A.** 10/22

**Q.** What about the “Maximum tolerated dose (MTD) of vorinostat” value [3] of the same molecule?
**A.** 400 mg TID

**Q.** What about the “Change of TOP2A mRNA levels relative to pretreatment” value ([4]; schedule A, day 1 to day 21, p=0.016, Wilcoxon signed rank test) of the same molecule?
**A.** downregulation

**Q.** And the “Change of TOP2A mRNA levels relative to pretreatment” value ([4]; schedule B, by day 3 of therapy, p=0.168, Wilcoxon, returned to baseline later)?
**A.** trend towards downregulation

**Q.** And the Plasma concentrations achieved ([5]; TID dosing for 3 days, dose levels of 400 mg and 500 mg)?
**A.** > 2000 nM

**Q.** And the Tmax ([5]; oral)?
**A.** 1 to 3 h

**Q.** And the Cmax ([5]; oral, Median Cmax for vorinostat, non-responders)?
**A.** 800 nM

**Q.** And the Tmax ([5]; po, 100 mg)?
**A.** 2.5 h

**Q.** What about the Cmax ([5]; po, 100 mg, Vorinostat Mean Cmax, vorinostat 100 mg TID for 3 days oral, with idarubicin, N=3) of the same molecule?
**A.** 688 nM

**Q.** What about the Cmax ([5]; po, 100 mg, Vorinostat Median Cmax (Range), vorinostat 100 mg TID for 3 days oral, with idarubicin, N=3) of the same molecule?
**A.** 331 nM

**Q.** And the Cmax ([5]; po, 200 mg, Vorinostat Mean Cmax, vorinostat 200 mg TID for 3 days oral, with idarubicin, N=3)?
**A.** 522 nM

**Q.** And the Cmax ([5]; po, 200 mg, Vorinostat Median Cmax (Range), vorinostat 200 mg TID for 3 days oral, with idarubicin, N=3)?
**A.** 443 nM

**Q.** What about the Tmax ([5]; po, 300 mg) of the same molecule?
**A.** 2.5 h

**Q.** What about the Tmax ([5]; po, 400 mg) of the same molecule?
**A.** 2.25 h

**Q.** What about the “Vorinostat Median Tmax” value ([5]; vorinostat 100 mg TID for 3 days oral, with idarubicin, N=3) of the same molecule?
**A.** 2 h

**Q.** What about the “Vorinostat Median Tmax” value ([5]; vorinostat 200 mg TID for 3 days oral, with idarubicin, N=3) of the same molecule?
**A.** 1 h

**Q.** What about the “Vorinostat Median Tmax” value ([5]; vorinostat 500 mg TID for 3 days oral, with idarubicin, N=5) of the same molecule?
**A.** 3 h

**Q.** And the Response rate ([6]; Phase II, 3 different schedules, refractory CTCL, ref Duvic)?
**A.** 24%

**Q.** What about the Objective response rate ([6]; second Phase II trial, progressive or refractory CTCL, ref Olsen) of the same molecule?
**A.** 30%
